Structures are written as SMILES.

The target of experiment [1] is T1, Adenosine receptor A3 (Homo sapiens, UniProt P0DMS8).
T1 sequence (P0DMS8 whole entry): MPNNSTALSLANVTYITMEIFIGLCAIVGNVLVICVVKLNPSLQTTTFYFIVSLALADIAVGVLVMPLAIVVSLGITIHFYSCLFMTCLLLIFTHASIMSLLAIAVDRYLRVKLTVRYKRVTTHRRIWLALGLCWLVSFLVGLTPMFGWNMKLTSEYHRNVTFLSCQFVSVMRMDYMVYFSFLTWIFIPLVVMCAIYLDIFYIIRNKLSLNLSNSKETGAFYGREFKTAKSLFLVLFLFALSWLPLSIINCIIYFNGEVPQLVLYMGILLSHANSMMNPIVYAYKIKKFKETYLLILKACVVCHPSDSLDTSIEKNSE
In words: Displacement of [3H]MRE3008-F20 from human Adenosine A3 receptor expressed in HEK cells; range 0.59-0.83. The experiment is classed as cell-based, HEK293. In general terms: In a radioligand displacement assay an active substance lowers the binding of a labelled ligand.

Experiment [2] deals with T2, Adenosine receptor A2b (Homo sapiens, UniProt P29275).
T2 sequence (P29275 whole entry): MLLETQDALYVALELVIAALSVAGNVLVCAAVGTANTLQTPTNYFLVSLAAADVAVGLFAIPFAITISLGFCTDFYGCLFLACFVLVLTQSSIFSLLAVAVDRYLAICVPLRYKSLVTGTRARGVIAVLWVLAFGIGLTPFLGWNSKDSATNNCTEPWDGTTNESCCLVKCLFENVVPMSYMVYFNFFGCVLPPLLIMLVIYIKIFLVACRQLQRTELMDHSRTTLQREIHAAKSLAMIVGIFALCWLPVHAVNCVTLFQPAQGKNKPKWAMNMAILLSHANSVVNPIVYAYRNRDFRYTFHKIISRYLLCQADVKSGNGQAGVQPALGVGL
As to the kind of experiment: Displacement of [3H]DPCPX from human Adenosine A2B receptor expressed in HEK293 cells; range 187-265. Type of experiment: cell-based. The method in brief:
(§1)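 Membranes from HEK-293 cells with human recombinant A2B receptor. Incubation 60 min at 25 °C in 50 mM Tris HCl, 10 mM MgCl2, 1 mM EDTA, 0.1 mM benzamidine, pH 7.4, with 2 IU/mL adenosine deaminase and 40 nM [3H]DPCPX. At least six to eight test concentrations. Nonspecific binding defined with NECA. n = 3-6.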

The target in experiment [3] is T3, Adenosine receptor A2a (Homo sapiens, UniProt P29274). As to the kind of experiment: Displacement of [3H]SCH-58261 from human Adenosine A2A receptor expressed in HEK293 cells; range 146-220. Type of experiment: cell-based.
The target in experiment [4] is Adenosine receptors; A2b & A3 (Homo sapiens) (UniProt P29275+P0DMS8). As to the kind of experiment: Selectivity ratio (h2B/hA3). Type of experiment: protein assay.
In experiment [5] the target is T1, Adenosine receptor A3. In words: Inhibition of IB-MECA agonist-mediated cAMP production in CHO cell membranes expressing human Adenosine A3 receptor; range 3.0-10.8. Type of experiment: functional, cell-based. A general note: Changes in cAMP serve as a functional read-out for many G protein-coupled receptors.
The target of experiment [6] is T4, Adenosine receptor A1 (Homo sapiens, UniProt P30542).
T4 sequence (P30542 whole entry): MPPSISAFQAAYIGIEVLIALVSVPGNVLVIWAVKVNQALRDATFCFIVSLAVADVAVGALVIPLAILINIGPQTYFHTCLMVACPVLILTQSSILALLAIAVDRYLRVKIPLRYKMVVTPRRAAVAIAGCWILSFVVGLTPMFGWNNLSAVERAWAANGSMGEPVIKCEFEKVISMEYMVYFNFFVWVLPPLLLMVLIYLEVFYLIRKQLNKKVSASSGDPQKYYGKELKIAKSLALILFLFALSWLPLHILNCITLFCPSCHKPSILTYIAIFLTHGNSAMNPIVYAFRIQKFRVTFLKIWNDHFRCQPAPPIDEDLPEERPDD
In words: Displacement of [3H]DPCPX from human Adenosine A1 receptor expressed in CHO cells; range 379-535. Type of experiment: cell-based. A digest of the protocol: (§2)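 Human recombinant A1 receptor in CHO cell membranes, resuspended in 50 mM Tris HCl pH 7.4. Displacement run 120 min at 25 °C with 1 nM [3H]DPCPX, 50 µg protein per assay, and at least six to eight test concentrations. Nonspecific binding defined with CHA. Bound and free separated on glass-fiber filters; filter radioactivity counted. n = 3-6.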

The target in experiment [7] is Adenosine receptors; A1 & A3 (Homo sapiens) (UniProt P30542+P0DMS8). As to the kind of experiment: Selectivity ratio (hA1/hA3). The experiment is classed as protein assay.
The target in experiment [8] is T1, Adenosine receptor A3. In words: Displacement of [3H]MRE3008-F20 from human Adenosine A3 receptor expressed in HEK cells; range 0.28-0.41. The experiment is classed as cell-based, HEK293.
Experiment [9] has as its target T1, Adenosine receptor A3. In words: Inhibition of IB-MECA agonist-mediated cAMP production in CHO cell membranes expressing human Adenosine A3 receptor; range 2.0-4.3. Type of experiment: functional, cell-based.
Experiment [10] has as its target T4, Adenosine receptor A1. In words: Displacement of [3H]DPCPX from human Adenosine A1 receptor expressed in CHO cells; range 262-814. Type of experiment: cell-based. The settings on record: in the assay text read “range 602-814” for “range 262-814”. The method in brief: as §2
Experiment [11] deals with T2, Adenosine receptor A2b. As to the kind of experiment: Displacement of [3H]DPCPX from human Adenosine A2B receptor expressed in HEK293 cells; range 183-278. The experiment is classed as cell-based. The method in brief: as §1
For experiment [12], the target named is T3, Adenosine receptor A2a. As to the kind of experiment: Displacement of [3H]SCH-58261 from human Adenosine A2A receptor expressed in HEK293 cells; range 103-140. Type of experiment: cell-based.
For experiment [13], the target named is T1, Adenosine receptor A3. In words: biochemical.
Experiment [14] has as its target T3, Adenosine receptor A2a. As to the kind of experiment: Displacement of [3H]SCH-58261 from human Adenosine A2A receptor expressed in HEK293 cells; range 402-608. The experiment is classed as cell-based.
Experiment [15] has as its target T4, Adenosine receptor A1. In words: Displacement of [3H]DPCPX from human Adenosine A1 receptor expressed in CHO cells; range 598-838. Type of experiment: cell-based.
Experiment [16] has as its target T2, Adenosine receptor A2b. As to the kind of experiment: Displacement of [3H]DPCPX from human Adenosine A2B receptor expressed in HEK293 cells; range 26-45. Type of experiment: cell-based. A digest of the protocol: as §1
Experiment [17] concerns the target T2, Adenosine receptor A2b. As to the kind of experiment: Displacement of [3H]-DPCPX from human Adenosine A2B receptor expressed in HEK293 cells; range 125-218. Type of experiment: cell-based. A digest of the protocol:
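HEK-293 membranes expressing the human receptor were incubated 60 min at 25 °C. Six to eight test concentrations were used. Nonspecific binding was set with NECA. n = 3-6.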

The target in experiment [18] is T1, Adenosine receptor A3. In words: biochemical. This is another data set of the same source.
For experiment [19], the target named is T3, Adenosine receptor A2a. In words: Displacement of [3H]SCH-58261 from human Adenosine A2A receptor expressed in HEK293 cells; range 73-138. Type of experiment: cell-based.
In experiment [20] the target is T4, Adenosine receptor A1. In words: Displacement of [3H]DPCPX from human Adenosine A1 receptor expressed in CHO cells; range 180-345. Type of experiment: cell-based. A digest of the protocol:
as §2

Experiment [21] deals with T2, Adenosine receptor A2b. As to the kind of experiment: Displacement of [3H]DPCPX from human Adenosine A2B receptor expressed in HEK293 cells; range 40-69. The experiment is classed as cell-based. The method in brief: as §1
The target of experiment [22] is T1, Adenosine receptor A3. In words: Displacement of [3H]MRE3008-F20 from human Adenosine A3 receptor expressed in HEK cells; range 0.22-0.40. The experiment is classed as cell-based, HEK293.
Experiment [23] has as its target T3, Adenosine receptor A2a. In words: Displacement of [3H]SCH-58,261 from human Adenosine A2A receptor expressed in HEK293 cells; range 543-820. Type of experiment: cell-based.
Experiment [24] addresses T4, Adenosine receptor A1. In words: Displacement of [3H]DPCPX from human Adenosine A1 receptor expressed in CHO cells; range 738-961. The experiment is classed as cell-based. The method in brief: as §2

T3 sequence (P29274 whole entry): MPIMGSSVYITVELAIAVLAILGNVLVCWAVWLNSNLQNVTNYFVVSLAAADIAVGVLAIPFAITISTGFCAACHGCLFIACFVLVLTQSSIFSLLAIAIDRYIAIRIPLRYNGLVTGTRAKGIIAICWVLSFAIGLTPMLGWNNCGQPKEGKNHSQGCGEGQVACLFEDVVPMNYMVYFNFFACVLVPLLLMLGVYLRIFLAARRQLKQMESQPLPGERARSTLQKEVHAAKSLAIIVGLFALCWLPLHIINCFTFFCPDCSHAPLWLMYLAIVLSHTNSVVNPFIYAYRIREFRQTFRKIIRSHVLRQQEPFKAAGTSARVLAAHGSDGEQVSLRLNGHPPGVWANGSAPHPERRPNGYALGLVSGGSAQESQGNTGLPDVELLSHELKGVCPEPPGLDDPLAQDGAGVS

As to `COc1ccccc1NC(=O)Nc1nc2nn(C)cc2c2nc(-c3ccco3)nn12`, the Ki – broadly, the equilibrium dissociation constant of an inhibitor or competing ligand from its target – on Adenosine receptor A3 [1] came out at 0.7 nM; on Adenosine receptor A2b [2] it was 223 nM; on Adenosine receptor A2a [3], 180 nM; at Adenosine receptor A1 [6], 450 nM. The figures for the Ratio in [4] and in experiment [7] were 319 and 643, respectively. Also, the IC50 (usually the concentration that inhibits the measured activity by half) at Adenosine receptor A3 [5] turned out to be 5.6 nM.

As to `Cn1cc2c(nc(NC(=O)Nc3ccc(F)cc3)n3nc(-c4ccco4)nc23)n1`, the inhibition constant (Ki) was 0.34 nM at Adenosine receptor A3 [8], 700 nM at Adenosine receptor A1 [10], 226 nM at Adenosine receptor A2b [11] and 120 nM at Adenosine receptor A2a [12]. The Ratio in experiment [4] stood at 665; in [7], 2060. This compound also gave an IC50 on Adenosine receptor A3 [9] of 3 nM.

As for `CCCCn1cc2c(nc(NC(=O)Nc3ccc(Cl)c(Cl)c3)n3nc(-c4ccco4)nc23)n1`, the inhibition constant (Ki) on Adenosine receptor A3 [13] worked out at 3.7 nM; on Adenosine receptor A2a [14], 495 nM; at Adenosine receptor A1 [15], 708 nM; at Adenosine receptor A2b [16] it was 34 nM. Besides, the Ratio in [4] is 9.19; in experiment [7] it was 191.

With `CCCn1cc2c(nc(NC(=O)Nc3ccccc3OC)n3nc(-c4ccco4)nc23)n1`, the inhibitory constant (Ki) at Adenosine receptor A2b [17] was 165 nM; on Adenosine receptor A3 [18], 0.34 nM; on Adenosine receptor A2a [19], 100 nM; at Adenosine receptor A1 [20] it was 250 nM. Moreover, the Ratio in experiment [4] was determined as 485; in experiment [7] it was 735.

With `CCCn1cc2c(nc(NC(=O)Nc3ccc4c(c3)OCO4)n3nc(-c4ccco4)nc23)n1`, the Ki on Adenosine receptor A2b [21] was found to be 53 nM; on Adenosine receptor A3 [22], 0.3 nM; on Adenosine receptor A2a [23], 667 nM; on Adenosine receptor A1 [24] it was 842 nM. Further, the Ratio in [4] turned out to be 177; in experiment [7], 2810.
